According to ChEMBL document CHEMBL1126741 (J Med Chem, 1993):
pKi: −log10 of the molar value.

Experiments:
[1] = tested on: Felis catus; test: (§1) Maximum decrease in sympathetic nerve discharge(SND) observed at 1 mg/kg dose in cat; type: functional; design: scale not given: the % may be the effect or the level left
Outline: (§2)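 Chloralose-anesthetized mongrel cats (80 mg/kg iv), stereotaxic, femoral cannulation. SND integrated cumulatively; pretreatment value averaged over the last 10 min of a 1 h equilibration. Cumulative iv dosing from 0.01 up to 1.0 mg/kg every 20 min, read 15–20 min after each dose. Maximum SND decrease at 1 mg/kg expressed as % control (±SEM); n = 2–8 cats.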

[2] = target: D(2) dopamine receptor (Homo sapiens, UniProt P14416); test: Displacement of [3H]U-86170 from human D2-dopamine receptor expressed in CHO K1 cells; type: cell-based
D(2) dopamine receptor, sequence (P14416 whole entry): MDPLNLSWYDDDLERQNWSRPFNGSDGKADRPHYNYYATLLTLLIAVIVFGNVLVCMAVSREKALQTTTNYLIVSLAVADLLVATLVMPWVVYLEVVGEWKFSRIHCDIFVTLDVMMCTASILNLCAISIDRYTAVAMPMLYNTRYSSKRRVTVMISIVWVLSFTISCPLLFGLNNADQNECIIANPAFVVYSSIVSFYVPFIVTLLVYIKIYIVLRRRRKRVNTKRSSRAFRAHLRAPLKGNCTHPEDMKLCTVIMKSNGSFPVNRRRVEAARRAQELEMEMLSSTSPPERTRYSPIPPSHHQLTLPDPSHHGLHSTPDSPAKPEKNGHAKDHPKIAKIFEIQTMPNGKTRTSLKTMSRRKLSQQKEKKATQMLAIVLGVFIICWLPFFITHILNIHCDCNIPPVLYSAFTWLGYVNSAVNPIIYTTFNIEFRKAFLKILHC

[3] = tested on: Mus musculus; test: Dose required to obtain hypothermic effect in mice following subcutaneous administration; type: functional; details: sc
Outline: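 Charles River mice (18–22 g), housed singly, given 0.1-mL sc injections at doses spaced in half-log intervals. Rectal temperature read 20 min after injection. Responders were those of four mice per dose that dropped >1.1 °C. ED50 by Spearman–Karber, with 95% confidence intervals.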

[4] = tested on: Mus musculus; test: Maximum obtainable hypothermic effect up to 30 mg/kg dose in mice expressed as temperature decrease in degree Centigrade; type: functional
Outline: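 Mice (Charles River, 18–22 g) dosed sc in 0.1 mL at doses up to 30 mg/kg. Rectal temperature measured 20 min after injection. The mean maximum temperature drop at 20 min is recorded as a crude index of efficacy.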

[5] = tested on: Felis catus; test: Dose required to reduce sympathetic nerve discharge in cats following intravenous administration
[6] = Dose to reduce neuronal firing against 5-HT cells in rats (iv); type: functional; details: Rattus norvegicus
Outline: (§3)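 Male Sprague-Dawley rats (250-350 g) anaesthetised with chloral hydrate 400 mg/kg. Extracellular single-unit firing was recorded by glass microelectrode (pontamine sky blue in 2 M NaCl) from 5-HT cells in dorsal raphe or DA cells in substantia nigra pars compacta, with drug given iv. Cell sites were confirmed histologically by dye mark. ED50 is the dose inhibiting firing by 50%, in µg/kg ±SEM, with n animals.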

[7] = tested on: Felis catus; test: Dose required to completely shut off sympathetic nerve discharge in cat following intravenous administration; type: functional
[8] = tested on: Felis catus; test: Dose required to reduce sympathetic nerve discharge in cat following intravenous administration; type: functional
Outline: (§4)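 Mongrel cats (2.5-4.0 kg) anaesthetised with chloralose 80 mg/kg iv, in a stereotaxic frame, femoral artery and vein cannulated. SND was quantified by cumulative integration of slow waves, with a 1 h equilibration and baseline taken over the last 10 min. Cumulative iv doses of 0.01, 0.03, 0.1, 0.3 and 1.0 mg/kg were given every 20 min, each read 15-20 min post-dose. ED50 is the dose reducing SND to 50% of pretreatment (95% CI). Maximum decrease at 1 mg/kg is given as % control ±SEM.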

[9] = Dose to reduce neuronal firing against DA cells in rats (iv); type: functional; details: Rattus norvegicus; outline: as §3
[10] = Dose to reduce neuronal firing against DA cells (antagonist) in rats (iv); type: functional; details: Rattus norvegicus
[11] = tested on: Felis catus; test: as §1; type: functional; design: scale not given: the % may be the effect or the level left; outline: as §4; remark: listed apart in the source
[12] = tested on: Felis catus; test: Maximum decrease in sympathetic nerve discharge(SND) +/-SEM observed at 1 mg/kg dose in cat; type: functional; design: scale not given: the % may be the effect or the level left; outline: as §2

For `CCCN(CCC)[C@H]1CCc2ccc3[nH]c(C#N)cc3c2C1`, the Control [1] was 0%, the pKi [2] was 6.05 and the ED50 [3] was 1.3 mg/kg. The Temperature [4] was 6.3 °C and the ED50 [5] was 0.15 mg/kg.

In the case of `CCCN(CCCCN1C(=O)CC(C)(C)CC1=O)[C@@H]1CCc2ccc3[nH]c(C#N)cc3c2C1`, the Control [1] was 0%, the pKi [2] was 7.36 and the ED50 [3] was 0.13 mg/kg. It also gave a Temperature [4] of 6.8 °C and an ED50 [5] of 0.01 mg/kg.

`CCCN(CCC)[C@@H]1CCc2ccc3[nH]c(C#N)cc3c2C1` [U-92,016-A] showed an ED50 [6] of 0.0034 mg/kg, an ED50 [7] of 0.03 mg/kg and an ED50 [8] of 0.017 mg/kg. The Control [1] was 0%, the ED50 [9] was 0.084 mg/kg and the pKi [2] was 7.46. For the same molecule, the ED50 [3] was 0.04 mg/kg and the Temperature [4] was 7.2 °C.

`CCCN(CCCCN1C(=O)CC(C)(C)CC1=O)[C@@H]1CCc2ccc3[nH]c(C(N)=O)cc3c2C1` gave a Control [1] of 22%, a pKi [2] of 7.42 and an ED50 [3] of 9.7 mg/kg. The Temperature [4] was 2.8 °C and the ED50 [5] was 0.41 mg/kg.

In the case of `O=C1CC2(CCCC2)CC(=O)N1CCCCN1CCN(c2ncccn2)CC1` [BUSPIRONE], the ED50 [6] was 0.0154 mg/kg, the ED50 [8] was 0.08 mg/kg and the Control [1] was 43%. For the same molecule, the ED50 [10] was 0.0113 mg/kg, the ED50 [3] was 3 mg/kg and the Temperature [4] was 1.9 °C.

For `CCCN(CC1CC1)[C@H]1CCc2ccc3[nH]c(C(N)=O)cc3c2C1`, the Control [1] was 14%, the pKi [2] was less than 6.00 and the ED50 [3] was 9.7 mg/kg. For the same molecule, the Temperature [4] was 3.3 °C and the ED50 [5] was 0.4 mg/kg.

With `CCCN[C@@H]1CCc2ccc3[nH]c(C(N)=O)cc3c2C1` the pKi [2] was 6.07, the ED50 [3] was 2.3 mg/kg and the Temperature [4] was 2.4 °C.

Molecule `CCCN[C@H]1CCc2ccc3[nH]c(C(N)=O)cc3c2C1` has a pKi [2] of less than 5.78, an ED50 [3] of 17.3 mg/kg and a Temperature [4] of 1.8 °C.

In the case of `CCCN(CC1CC1)[C@@H]1CCc2ccc3[nH]c(C(N)=O)cc3c2C1`, the Control [1] was 43%, the pKi [2] was 6.41 and the ED50 [3] was 2.3 mg/kg. For the same molecule, the Temperature [4] was 4 °C and the ED50 [5] was 0.9 mg/kg.

In the case of `CCCN(CCCCN1C(=O)CC(C)(C)CC1=O)[C@H]1CCc2ccc3[nH]c(C(N)=O)cc3c2C1`, the pKi [2] was 6.04, the ED50 [3] was 4.1 mg/kg and the Temperature [4] was 2.2 °C.

For `CCCN(CCC)[C@@H]1CCc2cccc(O)c2C1`, the ED50 [6] was 0.0016 mg/kg, the Control [11] was 0% and the ED50 [10] was 0.74 mg/kg. It also gave an ED50 [3] of 1 mg/kg, a Temperature [4] of 4 °C and an ED50 [5] of 0.01 mg/kg.

`CCCN(CCC)[C@H]1CCc2ccc3[nH]c(C(N)=O)cc3c2C1` showed an ED50 [6] greater than 0.1 mg/kg, an ED50 [8] of 0.19 mg/kg and a Control [1] of 10%. The pKi [2] was less than 6.00, the ED50 [3] was 1 mg/kg and the Temperature [4] was 2.2 °C.

Work on `CCCN(CCC)[C@@H]1CCc2ccc3[nH]c(C(N)=O)cc3c2C1` yielded an ED50 [6] greater than 0.1 mg/kg, an ED50 [8] of 0.19 mg/kg and a Control [12] of 0%. It also gave a pKi [2] of 6.67, an ED50 [3] of 0.6 mg/kg and a Temperature [4] of 3.3 °C.

For `CCCN(CCCCN1C(=O)CC(C)(C)CC1=O)[C@H]1CCc2ccc3[nH]c(C#N)cc3c2C1`, the pKi [2] was less than 6.48, the ED50 [3] was 3.1 mg/kg and the Temperature [4] was 3.9 °C.
